Bounds are passed on as bounds.

Series [1] deals with T1, 3-hydroxy-3-methylglutaryl-coenzyme A reductase (Rattus norvegicus, UniProt P51639).
T1 sequence (P51639 whole entry): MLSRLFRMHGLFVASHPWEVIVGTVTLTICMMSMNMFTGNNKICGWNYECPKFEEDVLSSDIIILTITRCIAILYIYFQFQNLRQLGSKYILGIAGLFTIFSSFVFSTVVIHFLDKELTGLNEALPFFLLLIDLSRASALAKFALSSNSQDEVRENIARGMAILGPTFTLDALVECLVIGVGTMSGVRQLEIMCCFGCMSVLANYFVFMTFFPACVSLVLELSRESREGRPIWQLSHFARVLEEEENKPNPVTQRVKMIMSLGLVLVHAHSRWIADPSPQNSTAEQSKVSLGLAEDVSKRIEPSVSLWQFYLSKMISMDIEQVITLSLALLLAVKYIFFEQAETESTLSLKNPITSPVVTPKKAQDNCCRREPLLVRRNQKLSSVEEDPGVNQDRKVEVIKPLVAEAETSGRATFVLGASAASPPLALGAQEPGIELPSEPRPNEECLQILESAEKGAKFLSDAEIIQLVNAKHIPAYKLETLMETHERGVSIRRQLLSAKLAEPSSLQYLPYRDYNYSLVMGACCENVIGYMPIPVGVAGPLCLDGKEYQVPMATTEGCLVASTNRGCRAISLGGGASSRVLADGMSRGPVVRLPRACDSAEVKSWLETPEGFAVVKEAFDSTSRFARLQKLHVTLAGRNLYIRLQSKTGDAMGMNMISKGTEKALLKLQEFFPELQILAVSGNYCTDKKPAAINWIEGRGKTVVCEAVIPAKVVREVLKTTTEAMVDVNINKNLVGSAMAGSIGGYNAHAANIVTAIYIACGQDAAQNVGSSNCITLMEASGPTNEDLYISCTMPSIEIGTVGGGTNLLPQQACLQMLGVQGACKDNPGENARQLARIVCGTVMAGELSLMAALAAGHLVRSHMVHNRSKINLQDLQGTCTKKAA
Description: Inhibitory activity against washed rat liver microsomal HMG-CoA reductase (HMGR). The method, boiled down:
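Male Wistar rats (100–120 g) on reversed light cycle, killed at 0800 h; washed liver microsomes (10000g then 105000g spins, 4 °C) in buffer A (50 mM K phosphate pH 7.4, 250 mM NaCl, 10 mM EDTA, 1 mM DTT). Enzyme+inhibitor preincubated 10 min 37 °C; NADPH-regenerating system plus [3-14C]HMG-CoA added; HCl stop, lactonization, anion-exchange isolation of [14C]mevalonate, scintillation. Five concentrations, duplicate, ≥2 occasions; pravastatin reference.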
(In general: Liver microsomes are a subcellular fraction often used to study metabolism.)

Series [2] in a line: Partition coefficient (logD7.4). The settings on record: octanol/water, pH 7.4. The series is classed as physicochemical. An outline of the steps: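 log D by HPLC in n-octanol–water: compound dissolved in pH 7.4 aqueous borax-phosphate buffer saturated with n-octanol, eluted through a column of n-octanol physically bonded to fractionated hyflosuperpel.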
A further series deals with HepG2. As to the kind of experiment: Tested for ability to inhibit the incorporation of [14C]- acetate in to cholesterol in HepG2 cells. The format is functional, cell-based. Particulars: Homo sapiens. The method, boiled down:
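HepG2 cells in MEM + 10% fetal calf serum to 80% confluency, switched to serum-free MEM; inhibitor and sodium [14C]acetate added together, 3 h. Saponified, petroleum ether extract; [14C]cholesterol separated by reverse-phase HPLC and measured by radioactivity flow monitor. At least five concentrations, triplicate, run twice; lovastatin standard.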

For `CC(C)c1nc(-c2ccc(F)cc2)c(-c2cc(Cl)cc(Cl)c2)n1/C=C/[C@@H](O)C[C@@H](O)CC(=O)O`, half-maximal inhibition in series [1] (IC50) was put at 22 nM.
Still for that read-out and setting: as for `CC(C)c1nc(-c2ccc(F)cc2)c(-c2ccc(F)cc2)n1CC[C@@H](O)C[C@@H](O)CC(=O)O`, the figure is 316 nM.
In series [2], `CNc1cccc(-c2nc(C(C)C)n(/C=C/[C@@H](O)C[C@@H](O)CC(=O)O)c2-c2ccc(F)cc2)c1` showed a logD of -0.05. Half-maximal inhibition in series [1] (IC50) required 3 nM.
For `COc1cccc(-c2nc(C(F)(F)F)n(CC[C@@H](O)C[C@@H](O)CC(=O)O)c2-c2ccc(F)cc2)c1`, in series [1], the IC50 was 20 nM.
Still for that read-out and setting: as for `COc1ccc(-c2nc(C(F)(F)F)n(CC[C@@H](O)C[C@@H](O)CC(=O)O)c2-c2ccc(F)cc2)cc1`, the figure is 68 nM; as for `O=C(O)C[C@H](O)C[C@H](O)CCn1c(C(F)(F)F)nc(-c2ccccc2)c1-c1ccc(F)cc1`, 31 nM; as for `CC(C)c1nc(-c2ccc(F)cc2)c(-c2cccc(Cl)c2)n1/C=C/[C@@H](O)C[C@@H](O)CC(=O)O`, 8 nM.
On the same count and under the same terms, next, `COc1cccc(-c2c(-c3ccc(F)cc3)nc(C(F)(F)F)n2CC[C@@H](O)C[C@@H](O)CC(=O)O)c1`: 135 nM; `O=C(O)C[C@H](O)C[C@H](O)CCn1c(C(F)(F)F)nc(-c2ccc(F)cc2)c1-c1cccc(Cl)c1`: 41 nM; `Cc1cc(C)cc(-c2nc(C(F)(F)F)n(CC[C@@H](O)C[C@@H](O)CC(=O)O)c2-c2ccc(F)cc2)c1`: 24 nM.
In the case of `CC(C)c1nc(-c2ccc(F)cc2)c(-c2ccc(F)cc2)n1/C=C/[C@@H](O)C[C@@H](O)CC(=O)O` [listing 1 of 2 here], the IC50 in series [1] worked out at 1 nM; in the series with HepG2, 2.5 nM.
`Cc1cc(-c2nc(C(C)C)n(/C=C/[C@@H](O)C[C@@H](O)CC(=O)O)c2-c2ccc(F)cc2)cc(C)c1Cl` had a pH-dependent lipophilicity (logD) in series [2] of 2.27. Also, the half-maximal inhibitory concentration (IC50) was found to be 2 nM in series [1] and 0.9 nM in the series with HepG2.
Turning to `O=C(O)C[C@H](O)C[C@H](O)CCn1c(C(F)(F)F)nc(-c2ccc(F)cc2)c1-c1cccs1`, the concentration for half-maximal inhibition (IC50) in series [1] is 215 nM.
On the same count and under the same terms, as for `Cc1cccc(-c2c(-c3ccc(F)cc3)nc(C(F)(F)F)n2CC[C@@H](O)C[C@@H](O)CC(=O)O)c1`, the figure is 74 nM.
`O=C(O)C[C@H](O)C[C@H](O)CCn1c(C(F)(F)F)nc(-c2cccnc2)c1-c1ccc(F)cc1` gave an IC50 in series [1] of 66 nM.
On to `CCc1cc(-c2c(-c3ccc(F)cc3)nc(C(C)C)n2/C=C/[C@@H](O)C[C@@H](O)CC(=O)O)cc(CC)c1F`, for which, in series [1], the IC50 worked out at 100 nM.
On the same count and under the same terms, next, `O=C(O)C[C@H](O)C[C@H](O)CCn1c(C(F)(F)F)nc(-c2ccc(C(F)(F)F)cc2)c1-c1ccc(F)cc1`: 200 nM; `Cc1ccc(-c2c(-c3ccc(F)cc3)nc(C(F)(F)F)n2CC[C@@H](O)C[C@@H](O)CC(=O)O)cc1`: 750 nM.
Still for that read-out and setting: next, `Cc1cc(C)cc(-c2c(-c3ccc(F)cc3)nc(C(F)(F)F)n2CC[C@@H](O)C[C@@H](O)CC(=O)O)c1`: 38 nM.
`Cc1cc(F)ccc1-c1c(-c2ccc(F)cc2)nc(C(C)C)n1/C=C/[C@@H](O)C[C@@H](O)CC(=O)O` yielded a logD in series [2] of 0.86. The midpoint of inhibition in series [1], the IC50, lay at 4 nM.
Regarding `O=C(O)C[C@H](O)C[C@H](O)CCn1c(C(F)(F)F)nc(-c2ccc(F)cc2)c1-c1ccc(C(F)(F)F)cc1`, the IC50 in series [1] is above 1000 nM.
Still for that read-out and setting: next, `CC(C)c1nc(-c2ccc(F)cc2)c(-c2ccc(F)cc2)n1/C=C/[C@H](O)C[C@@H](O)CC(=O)O`: 2000 nM; `COc1ccc(-c2c(-c3ccc(F)cc3)nc(C(F)(F)F)n2CC[C@@H](O)C[C@@H](O)CC(=O)O)cc1`: 418 nM.
On the same count and under the same terms, as for `O=C(O)C[C@H](O)C[C@H](O)CCn1c(C(F)(F)F)nc(-c2ccc(F)cc2)c1-c1ccc(F)cc1`, the figure is 38 nM; as for `CC(C)(C)c1nc(-c2ccc(F)cc2)c(-c2ccc(F)cc2)n1/C=C/[C@@H](O)C[C@@H](O)CC(=O)O`, 7 nM; as for `Cc1cc(-c2c(-c3ccc(F)cc3)nc(C(F)(F)F)n2CC[C@@H](O)C[C@@H](O)CC(=O)O)cc(C)c1F`, 31 nM.
Same read-out and setting: as for `CC(C)c1nc(-c2ccccc2)n(-c2ccc(F)cc2)c1/C=C/[C@@H](O)C[C@@H](O)CC(=O)O`, the figure is 2.6 nM.
With `CC(C)c1nc(-c2cccc(S(C)(=O)=O)c2)c(-c2ccc(F)cc2)n1/C=C/[C@@H](O)C[C@@H](O)CC(=O)O`, the logD in series [2] was -0.6. In series [1], this compound returned an IC50 of 2 nM.
The compound `CC(C)c1nc(-c2ccc(F)cc2)c(-c2ccc(F)cc2)n1/C=C/[C@H](O)C[C@H](O)CC(=O)O` came in with a half-inhibitory concentration (IC50) in series [1] of 700 nM.
For `Cc1cc(C)cc(-c2c(-c3ccc(F)cc3)nc(C(C)C)n2/C=C/[C@@H](O)C[C@@H](O)CC(=O)O)c1`, 56 nM corresponded to half-maximal inhibition in series [1] (IC50).
Still for that read-out and setting: as for `O=C(O)C[C@H](O)C[C@H](O)CCn1c(C(F)(F)F)nc(-c2ccc(F)cc2)c1-c1cccnc1`, the figure is above 1000 nM; as for `CN(C)c1nc(-c2ccc(F)cc2)c(-c2ccc(F)cc2)n1/C=C/[C@@H](O)C[C@@H](O)CC(=O)O`, 9 nM.
Same read-out and setting: next, `O=C(O)C[C@H](O)C[C@H](O)CCn1c(C(F)(F)F)nc(-c2cccs2)c1-c1ccc(F)cc1`: 64 nM.
In series [2], `CC(C)c1nc(-c2cccnc2)c(-c2ccc(F)cc2)n1/C=C/[C@@H](O)C[C@@H](O)CC(=O)O` came in with a logD of -0.43. The compound also yielded a half-maximal inhibitory concentration (IC50) in series [1] of 1 nM.
On to `O=C(O)C[C@H](O)C[C@H](O)CCn1c(C(F)(F)F)nc(-c2cccc(Cl)c2)c1-c1ccc(F)cc1`, for which the IC50 in series [1] turned out to be 17 nM.
On the same count and under the same terms, next, `Cc1ccc(-c2nc(C(F)(F)F)n(CC[C@@H](O)C[C@@H](O)CC(=O)O)c2-c2ccc(F)cc2)cc1`: 43 nM.
The same measure, in the same setting: as for `Cc1cc(-c2nc(C(F)(F)F)n(CC[C@@H](O)C[C@@H](O)CC(=O)O)c2-c2ccc(F)cc2)cc(C)c1F`, the figure is 32 nM.
For the compound `CC(C)c1c(-c2ccc(F)cc2)nc(-c2ccc(F)cc2)n1/C=C/[C@@H](O)C[C@@H](O)CC(=O)O`, in series [2], the logD is 0.83. Besides, the midpoint of inhibition in series [1], the IC50, lay at 1 nM.
`CC(C)c1nc(-c2ccc(F)cc2)c(-c2ccc(F)cc2)n1/C=C/[C@@H](O)C[C@@H](O)CC(=O)O` [listing 2 of 2 here] gave a pH-dependent lipophilicity (logD) in series [2] of 0.72. Besides, the IC50 worked out at 2 nM in series [1] and 5.3 nM with HepG2.
As to `O=C(O)C[C@H](O)C[C@H](O)/C=C/n1c(C(F)(F)F)nc(-c2ccc(F)cc2)c1-c1ccc(F)cc1`, the pH-dependent lipophilicity (logD) in series [2] was 0.73. The half-maximal inhibitory concentration (IC50) amounted to 13 nM in series [1] and 15.8 nM with HepG2.
In series [1], `Cc1cc(-c2c(-c3ccc(F)cc3)nc(C(C)C)n2/C=C/[C@@H](O)C[C@@H](O)CC(=O)O)cc(C)c1F` came in with an IC50 of 30 nM.
Still for that read-out and setting: as for `Cc1nc(-c2ccc(F)cc2)c(-c2ccc(F)cc2)n1/C=C/[C@@H](O)C[C@@H](O)CC(=O)O`, the figure is above 100 nM.
For `O=C(O)C[C@H](O)C[C@H](O)CCn1c(C(F)(F)F)nc(-c2ccc(F)cc2)c1-c1ccccc1`, in series [1], half-maximal inhibition (IC50) was put at 201 nM.
The same measure, in the same setting: as for `Cc1cccc(-c2nc(C(F)(F)F)n(CC[C@@H](O)C[C@@H](O)CC(=O)O)c2-c2ccc(F)cc2)c1`, the figure is 29 nM.

The term IC50 denotes the concentration that inhibits the measured activity by half. Higher therefore signals lower potency. The term logD denotes lipophilicity at a set pH, counting ionised and neutral species.

The record behind these values is ChEMBL document CHEMBL1126904, “Inhibitors of cholesterol biosynthesis. 1. 3,5-Dihydroxy-7-(N-imidazolyl)-6-heptenoates and -heptanoates, a novel series of HMG-CoA reductase inhibitors” (J Med Chem, 1993).
